Reference: paper PMC8992017 (Journal of medicinal chemistry, 2019)
Entries after “also recorded” stand apart in the source; their conditions may differ.

Experiments:
[1] = system: ISRE; test: ISRE activity in ISRE-bla THP-1 reporter cells; type: cell-based; conditions: compound 5 μM + IFN-α, compared with compound 1
Procedure, shortened: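 ISRE-bla THP-1 cells at 5×10^4/well in RPMI with 10% dialyzed FBS, 0.1 mM non-essential amino acids, 1 mM pyruvate and pen/strep. Test compound (1 mM DMSO stock) was diluted in IFN-α medium, giving final 5 μM compound ([…]) and final 100 U/mL IFN-α. Incubation 16 h, then CCF4-AM FRET substrate 3 h at RT in the dark. Excitation 405 nm; background-subtracted 465/535 nm emission ratio. Two-point normalized: reference sulfonamide + IFN-α = 200%, IFN-α alone = 100%; mean ± SEM.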

[2] = system: NF-κB; test: NF-κB activation in THP1-Blue NF-κB reporter cells; type: cell-based; conditions: compound 5 μM + LPS, compared with compound 1
Procedure, shortened: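 THP1-Blue NF-κB cells at 10^5/well in RPMI with 10% FBS, pen/strep and Normocin. Test compound (1 mM DMSO stock) was diluted into LPS medium, giving final 5 μM compound ([…]), with LPS co-added. After 20 h, supernatant SEAP was measured colorimetrically with QuantiBlue at 630 nm. Two-point normalized: reference sulfonamide + LPS = 200%, LPS alone = 100%; mean ± SEM.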

“3-Bromo-N-(4-chloro-2,5-dimethoxyphenyl)-4-ethoxybenzenesulfonamide [Compound 25]” was tested, and the “ISRE activity (in words)” value [1] was “inactive” and the “NF-κB activity (in words)” value [2] was “inactive”.
With `CCOc1ccc(S(=O)(=O)Nc2ccc(Cl)c(OC)c2)cc1` [Compound 4, N-(4-chloro-3-methoxyphenyl)-4-ethoxybenzenesulfonamide] the “ISRE activity (in words)” value [1] was “complete loss of activity” and the “NF-κB activity (in words)” value [2] was “complete loss of activity”.
`CCOc1ccc(S(=O)(=O)Nc2ccc(Cl)cc2OC)cc1` [Compound 5, N-(4-chloro-2-methoxyphenyl)-4-ethoxybenzenesulfonamide] was tested, and the “ISRE activity (in words)” value [1] was “complete loss of activity” and the “NF-κB activity (in words)” value [2] was “complete loss of activity”.
For `CCOc1ccc(S(=O)(=O)Nc2cc(OC)ccc2OC)cc1` [Compound 6, N-(2,5-dimethoxyphenyl)-4-ethoxybenzenesulfonamide], the “ISRE activity (in words)” value [1] was “retained activity” and the “NF-κB activity (in words)” value [2] was “retained activity”.
`CCOc1ccc(S(=O)(=O)Nc2cc(OC)c(Br)cc2OC)cc1` [Compound 7, N-(4-bromo-2,5-dimethoxyphenyl)-4-ethoxybenzenesulfonamide] was tested, and the “ISRE activity (in words)” value [1] was “retained activity; also recorded: slightly skewed ISRE activity” and the “NF-κB activity (in words)” value [2] was “retained activity”.
`CCOc1ccc(S(=O)(=O)Nc2cc(OC)c(Cl)c(OC)c2)cc1` [Compound 8, N-(4-chloro-3,5-dimethoxyphenyl)-4-ethoxybenzenesulfonamide] was tested, and the “ISRE activity (in words)” value [1] was “complete loss of activity; also recorded: slightly skewed ISRE activity” and the “NF-κB activity (in words)” value [2] was “complete loss of activity”.
`CCOc1ccc(S(=O)(=O)Nc2cc(OC)c([N+](=O)[O-])cc2OC)cc1` [Compound 9, N-(2,5-dimethoxy-4-nitrophenyl)-4-ethoxybenzenesulfonamide] was tested, and the “ISRE activity (in words)” value [1] was “inactive”.
For `CCOc1ccc(S(=O)(=O)Nc2cc(OC)c(N)cc2OC)cc1` [Compound 10, N-(4-amino-2,5-dimethoxyphenyl)-4-ethoxybenzenesulfonamide], the “ISRE activity (in words)” value [1] was “inactive”.
`COc1cc(NS(=O)(=O)c2ccc(O)cc2)c(OC)cc1Cl` [Compound 11, N-(4-chloro-2,5-dimethoxyphenyl)-4-hydroxybenzenesulfonamide] was tested, and the “ISRE activity (in words)” value [1] was “not tolerated” and the “NF-κB activity (in words)” value [2] was “not tolerated”.
For `COc1ccc(S(=O)(=O)Nc2cc(OC)c(Cl)cc2OC)cc1` [Compound 12, N-(4-chloro-2,5-dimethoxyphenyl)-4-methoxybenzenesulfonamide], the “ISRE activity (in words)” value [1] was “tolerated” and the “NF-κB activity (in words)” value [2] was “tolerated”.
`CCCOc1ccc(S(=O)(=O)Nc2cc(OC)c(Cl)cc2OC)cc1` [Compound 13, N-(4-chloro-2,5-dimethoxyphenyl)-4-propoxybenzenesulfonamide] was tested, and the “ISRE activity (in words)” value [1] was “weakly active” and the “NF-κB activity (in words)” value [2] was “weakly active”.
For `CCCCOc1ccc(S(=O)(=O)Nc2cc(OC)c(Cl)cc2OC)cc1` [Compound 14, 4-Butoxy-N-(4-chloro-2,5-dimethoxyphenyl)benzenesulfonamide], the “ISRE activity (in words)” value [1] was “gradual loss of activity” and the “NF-κB activity (in words)” value [2] was “gradual loss of activity”.
In the case of `C#CCOc1ccc(S(=O)(=O)Nc2cc(OC)c(Cl)cc2OC)cc1` [Compound 15, N-(4-chloro-2,5-dimethoxyphenyl)-4-(prop-2-yn-1-yloxy)benzenesulfonamide], the “ISRE activity (in words)” value [1] is reported as “inactive” and the “NF-κB activity (in words)” value [2] is reported as “inactive”.
In the case of `CCCc1ccc(S(=O)(=O)Nc2cc(OC)c(Cl)cc2OC)cc1` [Compound 16, N-(4-chloro-2,5-dimethoxyphenyl)-4-propylbenzenesulfonamide], the “ISRE activity (in words)” value [1] is reported as “loss of activity” and the “NF-κB activity (in words)” value [2] is reported as “loss of activity”.
In the case of `COc1cc(NS(=O)(=O)c2ccc([N+](=O)[O-])cc2)c(OC)cc1Cl` [Compound 17, N-(4-chloro-2,5-dimethoxyphenyl)-4-nitrobenzenesulfonamide], the “ISRE activity (in words)” value [1] is reported as “either weakly active or completely inactive” and the “NF-κB activity (in words)” value [2] is reported as “either weakly active or completely inactive”.
With `COc1cc(NS(=O)(=O)c2ccc(N)cc2)c(OC)cc1Cl` [Compound 18, 4-Amino-N-(4-chloro-2,5-dimethoxyphenyl)benzenesulfonamide] the “ISRE activity (in words)” value [1] was “either weakly active or completely inactive” and the “NF-κB activity (in words)” value [2] was “either weakly active or completely inactive”.
In the case of `COc1cc(NS(=O)(=O)c2ccc(C#N)cc2)c(OC)cc1Cl` [Compound 19, N-(4-chloro-2,5-dimethoxyphenyl)-4-cyanobenzenesulfonamide], the “ISRE activity (in words)” value [1] is reported as “either weakly active or completely inactive” and the “NF-κB activity (in words)” value [2] is reported as “either weakly active or completely inactive”.
In the case of `COc1cc(NS(=O)(=O)c2ccc(CNC(=O)OC(C)(C)C)cc2)c(OC)cc1Cl` [Compound 20, tert-butyl (4-(N-(4-chloro-2,5-dimethoxyphenyl)sulfamoyl)benzyl)carbamate], the “ISRE activity (in words)” value [1] is reported as “either weakly active or completely inactive” and the “NF-κB activity (in words)” value [2] is reported as “either weakly active or completely inactive”.
With `COc1cc(NS(=O)(=O)c2ccc(CN)cc2)c(OC)cc1Cl` [Compound 21, 4-(aminomethyl)-N-(4-chloro-2,5-dimethoxyphenyl)benzenesulfonamide] the “ISRE activity (in words)” value [1] was “either weakly active or completely inactive” and the “NF-κB activity (in words)” value [2] was “either weakly active or completely inactive”.
In the case of `COc1cc(NS(=O)(=O)c2ccc(Oc3ccccc3)cc2)c(OC)cc1Cl` [Compound 22, N-(4-chloro-2,5-dimethoxyphenyl)-4-phenoxybenzenesulfonamide], the “ISRE activity (in words)” value [1] is reported as “inactive”.
`COc1cccc(S(=O)(=O)Nc2cc(OC)c(Cl)cc2OC)c1` [Compound 23, N-(4-chloro-2,5-dimethoxyphenyl)-3-methoxybenzenesulfonamide] was tested, and the “ISRE activity (in words)” value [1] was “none of these molecules was active” and the “NF-κB activity (in words)” value [2] was “none of these molecules was active”.
`COc1cc(NS(=O)(=O)c2ccccc2OC)c(OC)cc1Cl` [Compound 24, N-(4-chloro-2,5-dimethoxyphenyl)-2-methoxybenzenesulfonamide] was tested, and the “ISRE activity (in words)” value [1] was “none of these molecules was active” and the “NF-κB activity (in words)” value [2] was “none of these molecules was active”.
In the case of `COC(=O)c1ccc(S(=O)(=O)Nc2cc(OC)c(Cl)cc2OC)cc1` [Compound 26, Methyl 4-(N-(4-chloro-2,5-dimethoxyphenyl)sulfamoyl)benzoate], the “ISRE activity (in words)” value [1] is reported as “active”.
In the case of `COc1cc(NS(=O)(=O)c2ccc(C(N)=O)cc2)c(OC)cc1Cl` [Compound 27, 4-(N-(4-chloro-2,5-dimethoxyphenyl)sulfamoyl)benzamide], the “ISRE activity (in words)” value [1] is reported as “lost activity” and the “NF-κB activity (in words)” value [2] is reported as “lost activity”.
For `COc1cc(NS(=O)(=O)c2ccc(C(=O)O)cc2)c(OC)cc1Cl` [Compound 28, 4-(N-(4-chloro-2,5-dimethoxyphenyl)sulfamoyl)benzoic acid], the “ISRE activity (in words)” value [1] was “lost activity” and the “NF-κB activity (in words)” value [2] was “lost activity”.
`CCOC(=O)c1ccc(S(=O)(=O)Nc2cc(OC)c(Cl)cc2OC)cc1` [Compound 29, Ethyl 4-(N-(4-chloro-2,5-dimethoxyphenyl)sulfamoyl)benzoate] was tested, and the “ISRE activity (in words)” value [1] was “retained partial activity” and the “NF-κB activity (in words)” value [2] was “retained partial activity”.
For `CNC(=O)c1ccc(S(=O)(=O)Nc2cc(OC)c(Cl)cc2OC)cc1` [Compound 30, 4-(N-(4-chloro-2,5-dimethoxyphenyl)sulfamoyl)-N-methylbenzamide], the “ISRE activity (in words)” value [1] was “completely inactive” and the “NF-κB activity (in words)” value [2] was “completely inactive”.
`CCOc1ccc(NS(=O)(=O)c2cc(OC)c(Cl)cc2OC)cc1` [Compound 31, 4-Chloro-N-(4-ethoxyphenyl)-2,5-dimethoxybenzenesulfonamide] was tested, and the “ISRE activity (in words)” value [1] was “inactivity” and the “NF-κB activity (in words)” value [2] was “inactivity”.
For `CCOc1ccc(S(=O)(=O)N(c2cc(OC)c(Cl)cc2OC)C(C)C)cc1` [Compound 40, N-(4-chloro-2,5-dimethoxyphenyl)-4-ethoxy-N-isopropylbenzenesulfonamide], the “ISRE activity (in words)” value [1] was “retaining ISRE activity” and the “NF-κB activity (in words)” value [2] was “eliminated the NF-κB activity”.
In the case of `CCOc1ccc(S(=O)(=O)N(CC(C)C)c2cc(OC)c(Cl)cc2OC)cc1` [Compound 41, N-(4-chloro-2,5-dimethoxyphenyl)-4-ethoxy-N-isobutylbenzenesulfonamide], the “ISRE activity (in words)” value [1] is reported as “regained the activity” and the “NF-κB activity (in words)” value [2] is reported as “regained the activity”.
With `C#CCN(c1cc(OC)c(Cl)cc1OC)S(=O)(=O)c1ccc(OCC)cc1` [Compound 42, N-(4-chloro-2,5-dimethoxyphenyl)-4-ethoxy-N-(prop-2-yn-1-yl)benzenesulfonamide] the “ISRE activity (in words)” value [1] was “retained activity almost equivalent to that of compound 1” and the “NF-κB activity (in words)” value [2] was “retained activity almost equivalent to that of compound 1”.
`C#CCCN(c1cc(OC)c(Cl)cc1OC)S(=O)(=O)c1ccc(OCC)cc1` [Compound 43, N-(but-3-yn-1-yl)-N-(4-chloro-2,5-dimethoxyphenyl)-4-ethoxybenzenesulfonamide] was tested, and the “ISRE activity (in words)” value [1] was “retained activity almost equivalent to that of compound 1” and the “NF-κB activity (in words)” value [2] was “retained activity almost equivalent to that of compound 1”.
In the case of `COc1cc(NS(=O)(=O)c2ccc(OC)c(N=[N+]=[N-])c2)c(OC)cc1Cl` [Compound 61, 3-Azido-N-(4-chloro-2,5-dimethoxyphenyl)-4-methoxybenzenesulfonamide], the “ISRE activity (in words)” value [1] is reported as “inactive”.
